# From ChEMBL document CHEMBL1275388, “Discovery and synthesis of novel luteolin derivatives as DAT agonists” (Bioorg Med Chem, 2010)
# Molecular target: Sodium-dependent dopamine transporter (Rattus norvegicus, UniProt P23977)
# Experiment: Agonist activity at rat DAT expressed in CHO cells
# Type: functional, cell-based
# How it was run: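 CHO cell lines constructed to stably express DAT were used to measure DAT agonistic activity, reported as EC50.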
# Sequence of Sodium-dependent dopamine transporter (P23977 whole entry): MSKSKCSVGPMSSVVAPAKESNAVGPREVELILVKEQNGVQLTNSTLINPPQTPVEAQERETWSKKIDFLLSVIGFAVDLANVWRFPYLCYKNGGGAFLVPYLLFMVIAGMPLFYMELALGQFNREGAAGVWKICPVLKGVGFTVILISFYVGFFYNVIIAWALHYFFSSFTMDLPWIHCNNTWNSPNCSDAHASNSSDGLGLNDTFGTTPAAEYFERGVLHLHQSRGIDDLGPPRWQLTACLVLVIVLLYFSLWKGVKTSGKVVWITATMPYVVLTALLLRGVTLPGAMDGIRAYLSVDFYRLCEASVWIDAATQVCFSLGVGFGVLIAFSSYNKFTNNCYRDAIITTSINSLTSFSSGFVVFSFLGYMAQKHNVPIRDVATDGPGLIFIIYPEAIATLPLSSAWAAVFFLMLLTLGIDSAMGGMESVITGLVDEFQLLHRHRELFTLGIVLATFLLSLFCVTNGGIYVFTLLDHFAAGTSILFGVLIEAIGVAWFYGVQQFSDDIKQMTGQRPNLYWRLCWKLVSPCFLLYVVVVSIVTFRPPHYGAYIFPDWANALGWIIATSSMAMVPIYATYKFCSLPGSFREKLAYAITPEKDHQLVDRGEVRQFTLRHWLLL
row,Compound,EC50
1,CC(=O)Oc1cc(O)cc2oc(-c3ccc(O)c(O)c3)cc(=O)c12,5.37 µM
2,CCC(=O)Oc1cc(O)cc2oc(-c3ccc(O)c(O)c3)cc(=O)c12,31 µM
3,CCCC(=O)Oc1cc(O)cc2oc(-c3ccc(O)c(O)c3)cc(=O)c12,1.82 µM
4,CC(C)C(=O)Oc1cc(O)cc2oc(-c3ccc(O)c(O)c3)cc(=O)c12,0.046 µM
5,CCCCC(=O)Oc1cc(O)cc2oc(-c3ccc(O)c(O)c3)cc(=O)c12,0.869 µM
6,CC(C)CCC(=O)Oc1cc(O)cc2oc(-c3ccc(O)c(O)c3)cc(=O)c12,2.71 µM
7,CCCCCCCC(=O)Oc1cc(O)cc2oc(-c3ccc(O)c(O)c3)cc(=O)c12,8.56 µM
8,O=C(Oc1cc(O)cc2oc(-c3ccc(O)c(O)c3)cc(=O)c12)c1ccccc1,11.2 µM
9,Cc1ccc(C(=O)Oc2cc(O)cc3oc(-c4ccc(O)c(O)c4)cc(=O)c23)cc1,6.92 µM
10,COc1cc(O)cc2oc(-c3ccc(O)c(O)c3)cc(=O)c12,4.35 µM
11,CCOc1cc(O)cc2oc(-c3ccc(O)c(O)c3)cc(=O)c12,2.21 µM
12,CCCOc1cc(O)cc2oc(-c3ccc(O)c(O)c3)cc(=O)c12,3.07 µM
13,CC(C)Oc1cc(O)cc2oc(-c3ccc(O)c(O)c3)cc(=O)c12,5.43 µM
14,CCCCOc1cc(O)cc2oc(-c3ccc(O)c(O)c3)cc(=O)c12,2.4 µM
15,CC(C)COc1cc(O)cc2oc(-c3ccc(O)c(O)c3)cc(=O)c12,4.8 µM
16,CC(C)CCOc1cc(O)cc2oc(-c3ccc(O)c(O)c3)cc(=O)c12,3.43 µM
17,CCCCCCOc1cc(O)cc2oc(-c3ccc(O)c(O)c3)cc(=O)c12,4.58 µM
18,CCCCCCCCOc1cc(O)cc2oc(-c3ccc(O)c(O)c3)cc(=O)c12,16.5 µM
19,CCCCCCCCCCOc1cc(O)cc2oc(-c3ccc(O)c(O)c3)cc(=O)c12,33 µM
20,O=c1cc(-c2ccc(O)c(O)c2)oc2cc(O)cc(OCCCCc3ccccc3)c12,2.59 µM
21,CCC(=O)Oc1cc(O)c2c(=O)cc(-c3ccc(O)c(O)c3)oc2c1,1.7 µM
22,CCCC(=O)Oc1cc(O)c2c(=O)cc(-c3ccc(O)c(O)c3)oc2c1,1.69 µM
23,CC(C)C(=O)Oc1cc(O)c2c(=O)cc(-c3ccc(O)c(O)c3)oc2c1,1.38 µM
24,COc1cc(OC)c2c(=O)cc(-c3ccc(O)c(O)c3)oc2c1,3.42 µM
25,CCOc1cc(-c2cc(=O)c3c(O)cc(O)cc3o2)ccc1O,12.9 µM
26,O=c1cc(-c2ccc(O)c(O)c2)oc2cc(O)cc(O)c12 [LUTEOLIN],1.45 µM
